Six compounds from ChEMBL document CHEMBL1125027, “Synthesis and cytotoxicity studies of 8-amino-6-methyl-2-beta-D-ribofuranosyl-1,2,3,5,6,7-hexaazaacenaphthyle ne (7-aza-TCN) and the corresponding 2'-deoxy- and arabinonucleoside analogues” (1990) can be followed below.

SMILES strings stand for the structures.

Assay [1] relates to L1210. Nature of the assay: Growth rate of L1210 tumor cells at a concentration of 10 uM. Format: functional, Mus musculus. An outline of the steps: (§1)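 Murine leukemia L1210 grown in static suspension in Fischer's medium with test compound for 3 days, counted daily. Growth rate = slope of log cell number vs time relative to control, computed as control doubling time (about 12 h) / treated doubling time, expressed as %. Values are single experiments unless footnoted as the average of three.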

For assay [2], the system named is HEp-2. Nature of the assay: Growth rate of H.Ep.2 tumor cells at a concentration of 10 uM. Type of assay: functional, Homo sapiens. In short, it runs like this: (§2)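 Human epidermoid carcinoma H.Ep.2 monolayers kept in exponential growth in Eagle's basal medium (Hanks' salts) with 0.5 g/L NaHCO3 and 15% heat-inactivated calf serum. 2 × 10^4 cells seeded per flask; after 1 day, compound-containing medium added. Trypsin/EDTA harvest and counts of two flasks per group on days 1, 2 and 4. Growth rate = control doubling time (about 19 h) / treated doubling time, as % of control.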

Assay [3] deals with HEp-2. Put plainly: Growth rate of H.Ep.2 tumor cells at a concentration of 100 uM. Type of assay: functional, Homo sapiens. An outline of the steps: as §2
The subject of assay [4] is L1210. Put plainly: Growth rate of L1210 tumor cells at a concentration of 100 uM. Type of assay: functional, Mus musculus. An outline of the steps: as §1
Assay [5] has as its system HEp-2. Nature of the assay: Growth rate of H.Ep.2 tumor cells at a concentration of 50 uM. Format: functional, Homo sapiens. In short, it runs like this: as §2
The subject of assay [6] is L1210. Put plainly: Growth rate of L1210 tumor cells at a concentration of 50 uM. Format: functional, Mus musculus. In short, it runs like this:
as §1

Regarding `CN1N=C(N)c2nn(C3O[C@H](CO)[C@@H](O)[C@H]3O)c3nc(NN)nc1c23` (stereo not given in full), the Growth rate amounted to 86% in assay [1] and 88% in assay [2].

`CN1N=C(N)c2nn(C3O[C@H](CO)[C@@H](O)[C@H]3O)c3ncnc1c23` (stereo not given in full): the figures for the Growth rate in assay [3] and in assay [4] were 67% and 63%, respectively.

Take `CN1N=C(N)c2nn(C3O[C@H](CO)[C@@H](O)[C@@H]3O)c3ncnc1c23` (stereo not given in full): the Growth rate in assay [5] is 62%; in assay [6] it was 75%.

For the compound `CN1N=C(N)c2nn([C@H]3C[C@H](O)[C@@H](CO)O3)c3ncnc1c23`, the Growth rate in assay [3] was found to be 100%; in assay [4] it was 83%.

In turn, `CN1N=C(N)c2nn(C3O[C@H](CO)[C@@H](O)[C@H]3O)c3nc(S(C)(=O)=O)nc1c23` (stereo not given in full) displayed a Growth rate in assay [4] of 86%.

In assay [4], `CSc1nc2c3c(nn(C4O[C@H](CO)[C@@H](O)[C@H]4O)c3n1)C(N)=NN2C` (stereo not given in full) displayed a Growth rate of 81%.
